Test results from ChEMBL document CHEMBL1129943, “5-aminocoumarans: dual inhibitors of lipid peroxidation and dopamine release with protective effects against central nervous system trauma and ischemia” (J Med Chem, 1997).

Experiments:
Format in all cases: functional
Mus musculus [1] = species on record: Mus musculus; assay: Percentage increase of locomotor activity in mice
Rattus norvegicus = species on record: Rattus norvegicus; assay: Inhibition of lipid peroxidation by rat liver microsomes; design: concentration or dose not given beside the values; settings: dose or concentration not given here
Procedure, shortened: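 Rat liver microsomes (S-9), 0.3 mg protein in 40 mM Tris-malate pH 7.4. Peroxidation started with a 1:1 mix of FeCl2 (0.25 mM) and NADPH (3 mM), then 1 h at 37 °C. Compound in DMSO added before incubation, tested up to 1 μM final. Thiobarbituric acid method read-out. Activity relative to DMSO vehicle; IC50 from four concentrations by nonlinear regression, otherwise % inhibition at 1 μM.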

Mus musculus [2] = assay: Locomotor activity was measured in mice after 1 hour administration of methamphetamine; design: unit not given here
Mus musculus [3] = species on record: Mus musculus; assay: Peroral dose required to reduce by 50% the score of excitatory behavior induced by intrathecal injection of ferrous chloride in mice; settings: central, read-out: ID50 (the source's name)
Procedure, shortened: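 Male Slc:ICR mice, 5 weeks old, 10 per dose. Compound given orally 30 min before intrathecal 5 μL of 50 mM FeCl2 in saline (between L6 and S1). Vehicle was water, or 0.5% gum arabic suspension. Behaviour scored 0–5 (biting to death) from 15 min to 1 h. ID50 from three or four doses, relative to vehicle score.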

Mus musculus [4] = assay: Percentage increase of locomotor activity in mice at a dose of 1 mg/kg dihydrochloride (15 mice were used)
Procedure, shortened: (§1)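 Male ICR mice, 5 weeks, 25–35 g, acclimated 90 min. (S)- or (R)-dihydrochloride given ip in 5% gum arabic. Methamphetamine 1 mg/kg ip in saline given 30 min later. Locomotor activity recorded afterwards and expressed relative to saline–methamphetamine controls; two-tailed Student's t-test.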

Mus musculus [5] = assay: Locomotor activity was measured for 1 hour after administration of 1 mg/kg of dihydrchloride in mice (15 mice were used); procedure, shortened: as §1
Mus musculus [6] = assay: Percentage increase of locomotor activity in mice at a dose of 3 mg/kg dihydrochloride (13 mice were used); procedure, shortened: as §1
Mus musculus [7] = assay: Percentage increase of locomotor activity in mice at a dose of 10 mg/kg dihydrochloride (16 mice were used); procedure, shortened: as §1
Mus musculus [8] = assay: Locomotor activity was measured for 1 hour after administration of 3 mg/kg of dihydrchloride in mice (13 mice were used); procedure, shortened: as §1
Mus musculus [9] = assay: Locomotor activity was measured for 1 hour after administration of 10 mg/kg of dihydrchloride in mice (16 mice were used); procedure, shortened: as §1
Mus musculus [10] = assay: Percentage increase of locomotor activity in mice at dose of 1 mg/kg dihydrochloride (9 mice were used)
Mus musculus [11] = assay: Locomotor activity was measured for 1 hour after administration of 0.1 mg/kg dihydrochloride in mice (10 mice were used); procedure, shortened: as §1
Mus musculus [12] = assay: Locomotor activity was measured for 1 hour after administration of 1 mg/kg dihydrochloride in mice (9 mice were used); procedure, shortened: as §1
Mus musculus [13] = assay: Percentage increase of locomotor activity in mice at dose of 1 mg/kg apomorphine (11 mice were used)
Procedure, shortened: (§2)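 Male ICR mice, 5 weeks. Dihydrochloride given ip 30 min before apomorphine 1 mg/kg sc, the hypermotility inducer used in place of methamphetamine. Spontaneous motor activity monitored afterwards; two-tailed Student's t-test.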

Mus musculus [14] = assay: Locomotor activity was measured for 1 hour after administration of 1 mg/kg apomorphine in mice (11 mice were used); procedure, shortened: as §2
Mus musculus [15] = assay: Percentage increase of locomotor activity in mice at dose of 0.1 mg/kg dihydrochloride (10 mice were used); procedure, shortened: as §1
Mus musculus [16] = assay: Locomotor activity was measured for 1 hour after administration of 0.3 mg/kg dihydrochloride in mice (9 mice were used); procedure, shortened: as §1
Mus musculus [17] = assay: Percentage increase of locomotor activity in mice at dose of 0.3 mg/kg dihydrochloride (9 mice were used); procedure, shortened: as §1

Row | SMILES | Increase (Mus musculus [1]) [%] | inhibition (Rattus norvegicus) [%] | Locomotor activity (Mus musculus [2]) | ED50 (Mus musculus [3]) [mg/kg] | also measured
1 | CNc1c(C)c(C)c2c(c1C)CC(C)(C)O2 | 84.7 | 18 | 1229 | 16.6 | –
2 | Cc1c(C)c2c(c(C)c1N)C(c1cccnc1)C(C)(C)O2 (centres undefined) | 52.1 | 22 | 1488 | 32.1 | –
3 | Cc1c(C)c2c(c(C)c1N)CC(C)(CCN1CCCCC1)O2 (centres undefined) | 206.5 | 8 | <3549 | 18.4 | –
4 | Cc1c(C)c2c(c(C)c1N)C[C@](C)(CN1CCC(c3ccccc3)CC1)O2 | – | – | – | 11.6 | Increase (Mus musculus [4]): 129%; Locomotor activity (Mus musculus [5]): 1472; Increase (Mus musculus [6]): 169%; Increase (Mus musculus [7]): 67.7%; Locomotor activity (Mus musculus [8]): 1852; Locomotor activity (Mus musculus [9]): 889
5 | Cc1c(C)c2c(c(C)c1N)CC(C)(CN1CCN(C)CC1)O2 (centres undefined) | 181.1 | 10 | 3154 | 25.3 | –
6 | Cc1c(C)c2c(c(C)c1N)C[C@@](C)(CN1CCC(c3ccccc3)CC1)O2 | – | – | – | 10.8 | Increase (Mus musculus [10]): 35.1%; Locomotor activity (Mus musculus [11]): 2103; Locomotor activity (Mus musculus [12]): 773; Increase (Mus musculus [13]): 124.5%; Locomotor activity (Mus musculus [14]): 841; Increase (Mus musculus [15]): 113.2%; Locomotor activity (Mus musculus [16]): 1102; Increase (Mus musculus [17]): 54.4%
7 | Cc1c(C)c2c(c(C)c1N)CC(C)(CSc1nccn1C)O2 (centres undefined) | 104.2 | 11 | 2228 | 37.1 | –
8 | Cc1c(C)c2c(c(C)c1N)CC(C)(CN1CCCCC1)O2 (centres undefined) | 93.7 | 18 | 2960 | 11.7 | –
9 | Cc1c(C)c2c(c(C)c1N)CC(C)(Cn1ccnc1)O2 (centres undefined) | 155.1 | 6 | 3950 | 25 | –
